The text below walks through data of ChEMBL document CHEMBL1221229, “Phloroglucinol glycosides from the fresh fruits of Eucalyptus maideni” (J Nat Prod, 2010).

The source made the active and inactive calls. The rule behind the calls is not given here.

System in the first data set: not listed separately
Description: Cytotoxicity against african green monkey Vero cells after 3 days by MTT assay. It counts as cell-based. The conditions noted are these: chlorocebus sabaeus, read-out: MNCC. An outline of the steps: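 Confluent Vero monolayers in 96-well plates were exposed in triplicate to serial sample dilutions in DMEM with 2% FBS (pH 7.2) for 3 days. MTT (5 mg/mL in PBS) was added for 4 h, and formazan was dissolved in DMSO with OD read at 540/630 nm. The value is the maximal concentration without cytotoxic effect relative to medium control.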
Turning to `O=c1cc(-c2cc(O)c(O)c(O[C@@H]3O[C@H](CO)[C@@H](O)[C@H](O)[C@H]3O)c2)oc2cc(O)cc(O)c12`, the MNTC at 72 h came to 430 µM.
The same measure, in the same setting: next, `O=c1cc(-c2ccc(O)c(O[C@@H]3O[C@H](CO)[C@@H](O)[C@H](O)[C@H]3O)c2)oc2cc(O)cc(O)c12`: 450 µM; `COc1c(O)cc2c(=O)oc3c(O[C@@H]4O[C@@H](C)[C@H](O)[C@@H](O)[C@H]4O)c(O)cc4c(=O)oc1c2c34`: 430 µM.
Still for that read-out and setting: then `O=C[C@H](O)[C@@H](O)[C@H](O)[C@H](O)COC(=O)c1cc(O)c(O)c(O)c1`, with 9 µM; and `O=c1c(O[C@@H]2O[C@H](CO)[C@@H](O)[C@H](O)[C@H]2O[C@@H]2OC[C@@H](O)[C@H](O)[C@H]2O)c(-c2ccc(O)c(O)c2)oc2cc(O)cc(O)c12`, with 370 µM; and `CC(C)(O)C1CC=C(C(=O)O)CC1` (racemic), with greater than 1090 µM.
For the compound `O=C(O)c1cc(O)c(O)c(O)c1` [GALLIC ACID], the MNTC at 72 h is 590 µM.
Still for that read-out and setting: then `O=c1c(O[C@@H]2O[C@H](CO)[C@@H](O)[C@H](O)[C@H]2O)c(-c2ccc(O)c(O)c2)oc2cc(O)cc(O)c12` [ISOQUERCETIN], with 430 µM; and `O=c1cc(-c2ccc(O)c(O)c2)oc2cc(O)cc(O)c12` [LUTEOLIN], with 700 µM.
Turning to `O=c1c(O)c(-c2cc(O)c(O)c(O)c2)oc2cc(O)cc(O)c12` [MYRICETIN], the MNTC at 72 h came out at 310 µM.
The same measure, in the same setting: then `O=c1c(O)c(-c2ccc(O)c(O)c2)oc2cc(O)cc(O)c12` [QUERCETIN], with less than 20 µM; and `O=c1cc(-c2cc(O)c(O)c(O)c2)oc2cc(O)cc(O)c12` [TRICETIN], with 40 µM.

The test system of the next data set is Human alphaherpesvirus 1. Kind of data set: Antiviral activity against HSV1 infected african green monkey Vero cells assessed as reduction of plaque formation after 3 days by using crystal violet stain. Type of data set: functional, organism-based.
Settings: not given
An outline of the steps: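 Vero cells in 24-well plates, grown 24 h, then infected with 30 PFU HSV-1 alongside serial sample dilutions in DMEM with 2% FBS (pH 7.2, NaHCO3/Hepes). The wells were overlaid with 1% methylcellulose medium and incubated 3 days. Monolayers were formalin-fixed and crystal violet-stained, and plaques counted by microscope. The 100% plaque-reducing concentration was read from graphic plots. Aciclovir was the positive control.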
Consider `O=c1cc(-c2cc(O)c(O)c(O[C@@H]3O[C@H](CO)[C@@H](O)[C@H](O)[C@H]3O)c2)oc2cc(O)cc(O)c12`, for which the inhibition result is “inactive”.
Same read-out and setting: then `O=c1cc(-c2ccc(O)c(O[C@@H]3O[C@H](CO)[C@@H](O)[C@H](O)[C@H]3O)c2)oc2cc(O)cc(O)c12`, with “inactive”; and `COc1c(O)cc2c(=O)oc3c(O[C@@H]4O[C@@H](C)[C@H](O)[C@@H](O)[C@H]4O)c(O)cc4c(=O)oc1c2c34`, with “inactive”.
Still for that read-out and setting: then `O=C[C@H](O)[C@@H](O)[C@H](O)[C@H](O)COC(=O)c1cc(O)c(O)c(O)c1`, with “inactive”; and `O=c1c(O[C@@H]2O[C@H](CO)[C@@H](O)[C@H](O)[C@H]2O[C@@H]2OC[C@@H](O)[C@H](O)[C@H]2O)c(-c2ccc(O)c(O)c2)oc2cc(O)cc(O)c12`, with “inactive”.
On to `CC(C)(O)[C@H]1CC=C(C(=O)OC[C@H]2O[C@@H](OC(=O)[C@H]3CC[C@H](C(C)(C)O)CC3)[C@H](O)[C@@H](O)[C@@H]2O)CC1`, for which the inhibition entry was “inactive”.
On to `CC(C)(O)[C@H]1CC=C(C(=O)OC[C@H]2O[C@@H](Oc3c(O)cc(C(=O)O)cc3O)[C@H](O)[C@@H](O)[C@@H]2O)CC1`, for which the inhibition entry was “inactive”.
As to `CC(C)(O)[C@H]1CC=C(C(=O)OC[C@H]2O[C@@H](Oc3cc(C(=O)O)cc(O)c3O)[C@H](O)[C@@H](O)[C@@H]2O)CC1`, the inhibition entry was “inactive”.
Take `COc1cc([C@@H]2c3cc(O)c(OC)cc3C[C@H](CO)[C@H]2CO[C@@H]2O[C@H](CO)[C@@H](O)[C@H](O)[C@H]2O)ccc1O`: the inhibition entry was “inactive”.
The same measure, in the same setting: next, `CC(C)(O)C1CC=C(C(=O)O)CC1` (racemic): “inactive”; `O=C(O)c1cc(O)c(O)c(O)c1` [GALLIC ACID]: “inactive”.
As for `O=c1c(O[C@@H]2O[C@H](CO)[C@@H](O)[C@H](O)[C@H]2O)c(-c2ccc(O)c(O)c2)oc2cc(O)cc(O)c12` [ISOQUERCETIN], the inhibition result was “inactive”.
With `O=c1cc(-c2ccc(O)c(O)c2)oc2cc(O)cc(O)c12` [LUTEOLIN], the inhibition entry was “inactive”.
Take `O=c1c(O)c(-c2cc(O)c(O)c(O)c2)oc2cc(O)cc(O)c12` [MYRICETIN]: the TIC is recorded as 0.31 mM.
With `O=c1c(O)c(-c2ccc(O)c(O)c2)oc2cc(O)cc(O)c12` [QUERCETIN], the TIC is 0.33 mM.
Consider `O=c1cc(-c2cc(O)c(O)c(O)c2)oc2cc(O)cc(O)c12` [TRICETIN], for which the inhibition result is “inactive”.
